In ChEMBL document CHEMBL2203148, “Increased selectivity toward cytoplasmic versus mitochondrial ribosome confers improved efficiency of synthetic aminoglycosides in fixing damaged genes: a strategy for treatment of genetic diseases caused by nonsense mutations” (J Med Chem, 2012):
≈ marks a conversion by molar mass, not a printed value. Structures can show the parent of a compound that is named as a salt. Calls of active or inactive are those of the source. No cut-off for these calls is given here.

Key:
[1] = tested on: Ribosome; test: Inhibition of ribosome-mediated translation of DMD R3381X nonsense mutant gene expressed in rabbit reticulocytes harboring p2luc plasmid after 16 hrs by dual luciferase reporter gene assay; format: subcellular; parameters: scale not given: the % may be the effect or the level left
[2] = tested on: Ribosome; test: Inhibition of ribosome-mediated translation of CFTR W1282X nonsense mutant gene expressed in rabbit reticulocytes harboring p2luc plasmid after 16 hrs by dual luciferase reporter gene assay; format: subcellular; parameters: scale not given: the % may be the effect or the level left
[3] = tested on: Ribosome; test: Inhibition of ribosome-mediated translation of PCDH15 R245X nonsense mutant gene expressed in rabbit reticulocytes harboring p2luc plasmid after 16 hrs by dual luciferase reporter gene assay; format: subcellular; parameters: scale not given: the % may be the effect or the level left
[4] = Selectivity ratio of IC50 for ribosome-mediated protein synthesis in rabbit reticulocytes to IC50 for ribosome S30 subunit-mediated protein synthesis in Escherichia coli
[5] = tested on: Ribosome; test: Inhibition of ribosome-mediated translation of IDUA Q70X nonsense mutant gene expressed in rabbit reticulocytes harboring p2luc plasmid after 16 hrs by dual luciferase reporter gene assay; format: subcellular; parameters: scale not given: the % may be the effect or the level left
[6] = Inhibition of ribosome S30 subunit-mediated protein synthesis in Escherichia coli after 60 mins by coupled transcription/translation assay
Summary of the method: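 Prokaryotic coupled transcription/translation with a luciferase read-out. Varied aminoglycoside concentrations were incubated with the 10 µl reaction at 37°C for 60 min, then ice-cooled 5 min. Samples were diluted in tris-phosphate (25 mM, pH 7.8), DTT, CDTA, glycerol, Triton X-100 and BSA, and luminescence was read on adding luciferase reagent. IC50 was fitted from at least three independent experiments.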

[7] = tested on: Ribosome; test: Inhibition of ribosome-mediated translation of CFTR G542X nonsense mutant gene expressed in rabbit reticulocytes harboring p2luc plasmid after 16 hrs by dual luciferase reporter gene assay; format: subcellular; parameters: scale not given: the % may be the effect or the level left
[8] = tested on: Ribosome; test: Inhibition of ribosome-mediated translation of PCDH15 R3X nonsense mutant gene expressed in rabbit reticulocytes harboring p2luc plasmid after 16 hrs by dual luciferase reporter gene assay; format: subcellular; parameters: scale not given: the % may be the effect or the level left
[9] = (§1) Cytotoxicity against human HEK293 cells assessed as cell viability after 48 hrs by XTT based calorimetric assay; details: HEK293 cells, read-out: LC50
Summary of the method: (§2)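 Cells seeded at 5,000/well in DMEM with 10% FBS and 1% glutamine at 37 °C, 5% CO₂; after overnight culture, graded aminoglycoside concentrations added for a further 48 hr. XTT viability read-out with 3 hr incubation by optical density, viability expressed relative to untreated cultures; LC50 fitted from concentration-response curves of at least three independent experiments.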

[10] = tested on: Escherichia coli; test: Antibacterial activity against Escherichia coli R477/100 by microdilution method; format: functional
[11] = tested on: Ribosome; test: Inhibition of ribosome-mediated protein synthesis in rabbit reticulocytes after 60 mins by coupled transcription/translation assay; format: subcellular, Oryctolagus cuniculus
Summary of the method: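 Eukaryotic inhibition used the TNT T7 Quick coupled transcription/translation system with T7 control luciferase DNA. Varied aminoglycoside concentrations were incubated with the 10 µl reaction at 30 °C for 60 min and ice-cooled 5 min. Samples were diluted in the same buffer and luminescence was read on adding luciferase reagent. IC50 was fitted from at least three independent experiments.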

[12] = tested on: Bacillus subtilis; test: Antibacterial activity against Bacillus subtilis ATCC-6633 by double-microdilution method; format: functional, organism-based
[13] = target: mitochondrial ribosome (Homo sapiens); test: Inhibition of mitochondrial ribosome-mediated protein synthesis in human HeLa cells assessed as {35S]methionine incorporation by autoradiography
[14] = tested on: HEK293; test: as §1; details: hek293, 48 h, read-out: LC50 (the source's name); summary of the method: as §2
[15] = tested on: HeLa; test: Ratio of compound IC50 to gentamicin IC50 for inhibition of mitochondrial ribosome- protein synthesis in human HeLa cells; format: subcellular
[16] = tested on: HFF; test: Cytotoxicity against human HFF cells assessed as cell viability after 48 hrs by XTT based calorimetric assay relative to control; summary of the method: as §2

Compound	Activity [1] [%]	Activity [2] [%]	Activity [3] [%]	Ratio IC50 [4]	Activity [5]	IC50 [6] [µM]	Activity [7] [%]	Activity [8] [%]	CC50 at 48 h [9] [µM]	MIC [10] [µM]	IC50 [11] [µM]	Activity [12]	IC50 [13] [µM]	CC50 [14] [µM]	Ratio IC50 [15]	Activity [16]
C[C@@H](O)[C@H]1O[C@H](O[C@H]2[C@H](O[C@@H]3O[C@H](CN)[C@@H](O)[C@H]3O)[C@@H](O)[C@H](N)C[C@@H]2N)[C@H](N)[C@@H](O)[C@@H]1O	20	20	20	15	20%	1.1	20	20	22200	–	–	–	–	–	–	–
C[C@H](N)[C@H]1O[C@@H](O[C@@H]2[C@@H](O)[C@H](NC(=O)[C@@H](O)CCN)C[C@H](N)[C@H]2O[C@H]2O[C@H]([C@@H](C)O)[C@@H](O)[C@H](O)[C@H]2N)[C@H](O)[C@@H]1O	–	–	–	0.4	–	1.8	–	–	5100	384 (≈ 224 µg/mL)	0.7	–	–	–	–	–
NC[C@H]1O[C@@H](O[C@@H]2[C@@H](O)[C@H](N)C[C@H](N)[C@H]2O[C@H]2O[C@H](CO)[C@@H](O)[C@H](O)[C@H]2N)[C@H](O)[C@@H]1O	–	–	–	68	–	0.5	–	–	21900	790 (≈ 359 µg/mL)	31	–	–	–	–	–
C[C@H](N)[C@H]1O[C@@H](O[C@@H]2[C@@H](O)[C@H](N)C[C@H](N)[C@H]2O[C@H]2O[C@H](CO)[C@@H](O)[C@H](O)[C@H]2N)[C@H](O)[C@@H]1O	–	–	–	7.9	–	2	–	–	–	2660 (≈ 1250 µg/mL)	16	–	–	–	–	–
C[C@@H](N)[C@H]1O[C@@H](O[C@@H]2[C@@H](O)[C@H](NC(=O)[C@@H](O)CCN)C[C@H](N)[C@H]2O[C@H]2O[C@H]([C@@H](C)O)[C@@H](O)[C@H](O)[C@H]2N)[C@H](O)[C@@H]1O	–	–	–	0.5	Dose-dependent effect	1.8	–	–	5400	384 (≈ 224 µg/mL)	0.9	–	–	–	–	–
C[C@@H](O)[C@H]1O[C@H](O[C@H]2[C@H](O[C@@H]3O[C@H](CN)[C@@H](O)[C@H]3O)[C@@H](O)[C@H](NC(=O)[C@@H](O)CCN)C[C@@H]2N)[C@H](N)[C@@H](O)[C@@H]1O	50	50	50	2.9	50%	1	50	50	5800	556 (≈ 317 µg/mL)	2.8	–	–	–	–	–
C[C@@H](N)[C@H]1O[C@@H](O[C@@H]2[C@@H](O)[C@H](N)C[C@H](N)[C@H]2O[C@H]2O[C@H]([C@@H](C)O)[C@@H](O)[C@H](O)[C@H]2N)[C@H](O)[C@@H]1O	20	20	20	4.3	20%	1.9	20	20	16500	1540 (≈ 741 µg/mL)	8	–	–	–	–	–
GENTAMICIN SULFATE [listing 1 of 2 here]	20	20	20	2210	20%	–	20	20	–	6	–	Active	–	–	–	–
NC[C@@H]1O[C@H](O[C@H]2[C@@H](O)[C@H](O[C@@H]3[C@@H](O)[C@H](N)C[C@H](N)[C@H]3O[C@H]3O[C@H](CO)[C@@H](O)[C@H](O)[C@H]3N)O[C@@H]2CO)[C@H](N)[C@@H](O)[C@@H]1O [PAROMOMYCIN SULFATE]	–	–	–	1120	–	0.05	–	–	–	22	57	–	–	–	–	–
C[C@@H](N)[C@H]1O[C@@H](O[C@@H]2[C@@H](O)[C@H](N)C[C@H](N)[C@H]2O[C@H]2O[C@H](CO)[C@@H](O)[C@H](O)[C@H]2N)[C@H](O)[C@@H]1O	–	–	–	13	–	2.1	–	–	–	4990 (≈ 2340 µg/mL)	28	–	–	–	–	–
C[C@H](N)[C@H]1O[C@@H](O[C@@H]2[C@@H](O)[C@H](NC(=O)[C@@H](O)CCN)C[C@H](N)[C@H]2O[C@H]2O[C@H](CO)[C@@H](O)[C@H](O)[C@H]2N)[C@H](O)[C@@H]1O	–	–	–	2.3	–	2.3	–	–	–	1070 (≈ 608 µg/mL)	5.2	–	–	–	–	–
C[C@@H](N)[C@H]1O[C@@H](O[C@@H]2[C@@H](O)[C@H](NC(=O)[C@@H](O)CCN)C[C@H](N)[C@H]2O[C@H]2O[C@H](CO)[C@@H](O)[C@H](O)[C@H]2N)[C@H](O)[C@@H]1O	–	–	–	5.7	–	0.8	–	–	–	1060 (≈ 602 µg/mL)	4.6	–	–	–	–	–
GENTAMICIN SULFATE [listing 2 of 2 here]	–	–	–	–	–	–	–	–	–	–	62	–	26	2500	–	–
C[C@H](N)[C@H]1O[C@@H](O[C@@H]2[C@@H](O)[C@H](N)C[C@H](N)[C@H]2O[C@H]2O[C@H]([C@@H](C)O)[C@@H](O)[C@H](O)[C@H]2N)[C@H](O)[C@@H]1O	50	50	50	1.3	50%	1.1	50	50	5400	768 (≈ 371 µg/mL)	1.5	–	–	–	–	–
NCC[C@H](O)C(=O)N[C@@H]1C[C@H](N)[C@@H](O[C@H]2O[C@H](CO)[C@@H](O)[C@H](O)[C@H]2N)[C@H](O[C@@H]2O[C@H](CN)[C@@H](O)[C@H]2O)[C@H]1O	–	–	–	151	–	0.2	–	–	5500	588 (≈ 327 µg/mL)	24	–	–	–	19	–
CN[C@@H]1[C@@H](O)[C@@H](O[C@@H]2[C@@H](O)[C@H](O[C@H]3O[C@H]([C@@H](C)O)[C@@H](O)[C@H](O)[C@H]3N)[C@@H](N)C[C@H]2N)OC[C@]1(C)O.O=S(=O)(O)O [GENETICIN SULFATE SALT]	–	–	–	–	–	0.01	–	–	–	9	2	Active	–	–	–	Non-toxic
